Legend:
[1] = test system: MIA PaCa-2; experiment: Cytotoxicity against human MIAPaCa2 cells assessed as reduction in cell viability incubated for 72 hrs by alamar blue assay; format: functional, cell-based; conditions: MIA PaCa-2, 72 h
Procedure, shortened: (§1)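 Adherent cells were seeded at 1500 cells/well in 384-well plates and allowed 2–3 h to attach. Compounds in DMSO, diluted in media over 31.6 nM–200 μM, were tested in triplicate for 72 h continuous exposure at 37 °C, 5% CO2. Alamar Blue was added for the final 3 h and fluorescence read (ex 560/em 590 nm). IC50 was fitted from ≥3 independent experiments.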

[2] = test system: REH; experiment: Cytotoxicity against human REH cells assessed as cell viability at 5 uM incubated for 72 hrs in presence of 100 uM 6TP by alamar blue assay (reference value: 49.5 %); format: functional
Procedure, shortened: (§2)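 Combination assay in 96-well plates with 100 μL final volume and 1% DMSO. Two test-compound concentrations were crossed with five 6TP concentrations, then cells were added (4000/well adherent, 7000/well suspension). Plates ran 72 h at 37 °C, 5% CO2, with Alamar Blue viability read-out and ≥3 independent experiments. Combination index was calculated by the Chou–Talalay method.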

[3] = test system: MIA PaCa-2; experiment: Cytotoxicity against human MIAPaCa2 cells assessed as combinational index at 5 uM incubated for 72 hrs in presence of 25 uM 6TP by alamar blue assay; format: functional; procedure, shortened: as §2
[4] = test system: REH; experiment: Cytotoxicity against human REH cells assessed as combinational index at 5 uM incubated for 72 hrs in presence of 100 uM 6TP by alamar blue assay; format: functional; procedure, shortened: as §2
[5] = test system: MIA PaCa-2; experiment: Cytotoxicity against human MIAPaCa2 cells assessed as cell viability at 2.5 uM incubated for 72 hrs in presence of 50 uM 6TP by alamar blue assay (reference value: 13.8 %); format: functional; procedure, shortened: as §2
[6] = test system: REH; experiment: Cytotoxicity against human REH cells assessed as cell viability at 2.5 uM incubated for 72 hrs in presence of 10 uM 6TP by alamar blue assay (reference value: 10.8 %); format: functional; procedure, shortened: as §2
[7] = test system: REH; experiment: Cytotoxicity against human REH cells assessed as cell viability at 2.5 uM incubated for 72 hrs in presence of 50 uM 6TP by alamar blue assay (reference value: 21.9 %); format: functional; procedure, shortened: as §2
[8] = test system: HeLa; experiment: Cytotoxicity against human HeLa cells assessed as reduction in cell viability incubated for 72 hrs by alamar blue assay; format: functional, cell-based; procedure, shortened: as §1
[9] = test system: REH; experiment: Cytotoxicity against human REH cells assessed as combinational index at 2.5 uM incubated for 72 hrs in presence of 200 uM 6TP by alamar blue assay; format: functional; procedure, shortened: as §2
[10] = test system: MIA PaCa-2; experiment: Cytotoxicity against human MIAPaCa2 cells assessed as cell viability at 5 uM incubated for 72 hrs in presence of 50 uM 6TP by alamar blue assay (reference value: 13.8 %); format: functional; procedure, shortened: as §2
[11] = test system: MIA PaCa-2; experiment: Cytotoxicity against human MIAPaCa2 cells assessed as combinational index at 2.5 uM incubated for 72 hrs in presence of 25 uM 6TP by alamar blue assay; format: functional; procedure, shortened: as §2
[12] = test system: REH; experiment: Cytotoxicity against human REH cells assessed as cell viability at 5 uM incubated for 72 hrs in presence of 25 uM 6TP by alamar blue assay (reference value: 12.2 %); format: functional; procedure, shortened: as §2
[13] = test system: REH; experiment: Cytotoxicity against human REH cells assessed as combinational index at 2.5 uM incubated for 72 hrs in presence of 25 uM 6TP by alamar blue assay; format: functional; procedure, shortened: as §2
[14] = test system: REH; experiment: Cytotoxicity against human REH cells assessed as combinational index at 5 uM incubated for 72 hrs in presence of 50 uM 6TP by alamar blue assay; format: functional; procedure, shortened: as §2
[15] = test system: REH; experiment: Cytotoxicity against human REH cells assessed as combinational index at 2.5 uM incubated for 72 hrs in presence of 50 uM 6TP by alamar blue assay; format: functional; procedure, shortened: as §2
[16] = test system: MIA PaCa-2; experiment: Cytotoxicity against human MIAPaCa2 cells assessed as combinational index at 5 uM incubated for 72 hrs in presence of 200 uM 6TP by alamar blue assay; format: functional; procedure, shortened: as §2
[17] = test system: REH; experiment: Cytotoxicity against human REH cells assessed as cell viability at 5 uM incubated for 72 hrs in presence of 50 uM 6TP by alamar blue assay (reference value: 21.9 %); format: functional; procedure, shortened: as §2
[18] = test system: REH; experiment: Cytotoxicity against human REH cells assessed as combinational index at 5 uM incubated for 72 hrs in presence of 200 uM 6TP by alamar blue assay; format: functional; procedure, shortened: as §2
[19] = test system: REH; experiment: Cytotoxicity against human REH cells assessed as combinational index at 2.5 uM incubated for 72 hrs in presence of 100 uM 6TP by alamar blue assay; format: functional; procedure, shortened: as §2
[20] = test system: MIA PaCa-2; experiment: Cytotoxicity against human MIAPaCa2 cells assessed as cell viability at 5 uM incubated for 72 hrs in presence of 10 uM 6TP by alamar blue assay (reference value: 6.9 %); format: functional; procedure, shortened: as §2
[21] = test system: A549; experiment: Cytotoxicity against human A549 cells assessed as reduction in cell viability incubated for 72 hrs by alamar blue assay; format: functional, cell-based; conditions: A549, 72 h; procedure, shortened: as §1
[22] = test system: MIA PaCa-2; experiment: Cytotoxicity against human MIAPaCa2 cells assessed as cell viability at 5 uM incubated for 72 hrs in presence of 100 uM 6TP by alamar blue assay (reference value: 30.7 %); format: functional; procedure, shortened: as §2
[23] = test system: MIA PaCa-2; experiment: Cytotoxicity against human MIAPaCa2 cells assessed as combinational index at 5 uM incubated for 72 hrs in presence of 50 uM 6TP by alamar blue assay; format: functional; procedure, shortened: as §2
[24] = test system: HCT-116; experiment: Cytotoxicity against human HCT116 cells assessed as reduction in cell viability incubated for 72 hrs by alamar blue assay; format: functional, cell-based; conditions: HCT-116, 72 h; procedure, shortened: as §1
[25] = test system: MIA PaCa-2; experiment: Cytotoxicity against human MIAPaCa2 cells assessed as cell viability at 5 uM incubated for 72 hrs by alamar blue assay (reference value: 0 %); format: functional; conditions: MIA PaCa-2, 72 h, read-out: Activity; procedure, shortened: as §2
[26] = test system: MIA PaCa-2; experiment: Cytotoxicity against human MIAPaCa2 cells assessed as combinational index at 2.5 uM incubated for 72 hrs in presence of 200 uM 6TP by alamar blue assay; format: functional; procedure, shortened: as §2
[27] = test system: MIA PaCa-2; experiment: Cytotoxicity against human MIAPaCa2 cells assessed as cell viability at 5 uM incubated for 72 hrs in presence of 25 uM 6TP by alamar blue assay (reference value: 6.4 %); format: functional; procedure, shortened: as §2
[28] = test system: REH; experiment: Cytotoxicity against human REH cells assessed as combinational index at 5 uM incubated for 72 hrs in presence of 25 uM 6TP by alamar blue assay; format: functional; procedure, shortened: as §2
[29] = test system: REH; experiment: Cytotoxicity against human REH cells assessed as cell viability at 2.5 uM incubated for 72 hrs in presence of 100 uM 6TP by alamar blue assay (reference value: 49.5 %); format: functional; procedure, shortened: as §2
[30] = test system: MIA PaCa-2; experiment: Cytotoxicity against human MIAPaCa2 cells assessed as cell viability at 2.5 uM incubated for 72 hrs by alamar blue assay (reference value: 0 %); format: functional; conditions: MIA PaCa-2, 72 h, read-out: Activity; procedure, shortened: as §2
[31] = test system: MIA PaCa-2; experiment: Cytotoxicity against human MIAPaCa2 cells assessed as cell viability at 2.5 uM incubated for 72 hrs in presence of 25 uM 6TP by alamar blue assay (reference value: 6.4 %); format: functional; procedure, shortened: as §2
[32] = test system: REH; experiment: Cytotoxicity against human REH cells assessed as reduction in cell viability incubated for 72 hrs by alamar blue assay; format: functional, cell-based
Procedure, shortened: (§3)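 Suspension cells (2200/well, 384-well) were added directly onto compound in media with no attachment period. Compounds spanned 31.6 nM–200 μM in triplicate, with 72 h exposure at 37 °C, 5% CO2. Alamar Blue was added for the last 3 h and fluorescence read (ex 560/em 590 nm). IC50 came from ≥3 independent experiments.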

[33] = test system: MIA PaCa-2; experiment: Cytotoxicity against human MIAPaCa2 cells assessed as combinational index at 2.5 uM incubated for 72 hrs in presence of 100 uM 6TP by alamar blue assay; format: functional; procedure, shortened: as §2
[34] = test system: MIA PaCa-2; experiment: Cytotoxicity against human MIAPaCa2 cells assessed as cell viability at 2.5 uM incubated for 72 hrs in presence of 100 uM 6TP by alamar blue assay (reference value: 30.7 %); format: functional; procedure, shortened: as §2
[35] = test system: REH; experiment: Cytotoxicity against human REH cells assessed as cell viability at 2.5 uM incubated for 72 hrs by alamar blue assay (reference value: 0 %); format: functional; conditions: read-out: Activity; procedure, shortened: as §2
[36] = test system: U-937; experiment: Cytotoxicity against human U937 cells assessed as reduction in cell viability incubated for 72 hrs by alamar blue assay; format: functional, cell-based; conditions: U-937, 72 h; procedure, shortened: as §3
[37] = test system: MIA PaCa-2; experiment: Cytotoxicity against human MIAPaCa2 cells assessed as combinational index at 2.5 uM incubated for 72 hrs in presence of 50 uM 6TP by alamar blue assay; format: functional; procedure, shortened: as §2
[38] = test system: REH; experiment: Cytotoxicity against human REH cells assessed as cell viability at 2.5 uM incubated for 72 hrs in presence of 25 uM 6TP by alamar blue assay (reference value: 12.2 %); format: functional; procedure, shortened: as §2
[39] = test system: REH; experiment: Cytotoxicity against human REH cells assessed as cell viability at 5 uM incubated for 72 hrs by alamar blue assay (reference value: 0 %); format: functional; conditions: read-out: Activity; procedure, shortened: as §2
[40] = test system: MIA PaCa-2; experiment: Cytotoxicity against human MIAPaCa2 cells assessed as cell viability at 2.5 uM incubated for 72 hrs in presence of 10 uM 6TP by alamar blue assay (reference value: 6.9 %); format: functional; procedure, shortened: as §2
[41] = test system: REH; experiment: Cytotoxicity against human REH cells assessed as cell viability at 5 uM incubated for 72 hrs in presence of 10 uM 6TP by alamar blue assay (reference value: 10.8 %); format: functional; procedure, shortened: as §2
[42] = test system: MIA PaCa-2; experiment: Cytotoxicity against human MIAPaCa2 cells assessed as combinational index at 5 uM incubated for 72 hrs in presence of 100 uM 6TP by alamar blue assay; format: functional; procedure, shortened: as §2

`COCOc1cc(OC)c(C(=O)/C=C/c2ccccc2)c(OCOC)c1` was tested, and the IC50 [1] was 2.2 µM, the Activity [2] was 51% and the CI [3] was 0.55. It also gave a CI [4] of 1.06, an Activity [5] of 25.1% and an Activity [6] of 11.1%. It also gave an Activity [7] of 22.1%, an IC50 [8] of 9.7 µM and a CI [9] of 0.63. The Activity [10] was 40.8%, the CI [11] was 0.67 and the Activity [12] was 19.1%. The CI [13] was 0.81, the CI [14] was 0.84 and the CI [15] was 1.36. The CI [16] was 0.19, the Activity [17] was 26.1% and the CI [18] was 0.64. It also gave a CI [19] of 1.36, an Activity [20] of 25.4% and an IC50 [21] of 4.2 µM. The Activity [22] was 61.2%, the CI [23] was 0.51 and the IC50 [24] was greater than 20 µM. The viability at 5 µM [25] was 16.2%, the CI [26] was 0.31 and the Activity [27] was 30%. It also gave a CI [28] of 0.67, an Activity [29] of 51% and a viability at 2.5 µM [30] of 10.2%. For the same molecule, the Activity [31] was 18.6%, the IC50 [32] was 9.2 µM and the CI [33] was 0.72. The Activity [34] was 49.1%, the viability at 2.5 µM [35] was 8.1% and the IC50 [36] was 5.9 µM. The CI [37] was 0.79, the Activity [38] was 13.5% and the viability at 5 µM [39] was 9%. For the same molecule, the Activity [40] was 16.5%, the Activity [41] was 12.7% and the CI [42] was 0.36.

Source: ChEMBL document CHEMBL4334424, “The winding road of the uvaretin class of natural products: from total synthesis to bioactive agent discovery” (Medchemcomm, 2019)
